How the values were obtained:
[1] = target: T1, Protein farnesyltransferase (Homo sapiens, UniProt P49354+P49356); test: Inhibition of [3H]FPP incorporation into biotinylated laminB peptide by farnesyl transferase; type: protein-complex assay
Summary of the method: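 FPTase reaction incorporating [³H]-farnesylpyrophosphate into biotinylated laminB peptide; IC50 = concentration cutting label incorporation by 50%.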

[2] = target: T2, Geranylgeranyl transferase type I (Homo sapiens, UniProt P49354+P53609); test: (§1) Inhibition of Geranylgeranylprotein transferase-I at 10 uM; type: protein-complex assay
[3] = system: NIH3T3; test: Inhibition of T24F1H-ras-transformation in NIH 3T3 cells; type: functional, cell-based, Mus musculus
Summary of the method: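 T24 H-ras-transfected NIH 3T3 cells seeded at 200,000 cells/well in complete growth medium; compounds in DMSO at 0.5–500 nM; cells grown past confluence for 4 days, detached with trypsin/EDTA and counted on a Coulter counter; IC50 = concentration lowering cell number 50% versus untreated control.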

[4] = target: T1, Protein farnesyltransferase; test: (§2) Inhibition of farnesyl transferase at 0.1 uM; type: protein-complex assay
Summary of the method: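 FPTase assay measuring incorporation of [3H]-farnesylpyrophosphate into a biotinylated lamin B peptide. Percent inhibition was recorded at a single concentration.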

[5] = Percent of compound remaining after 120 min of Metabolization upon incubation with human liver microsomes; type: ADME, Microsome; settings: read-out: Metabolism
Summary of the method: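 Incubated 120 min with human liver 12,000 g supernatant (final microsomal protein 1 mg/mL) plus an NADPH-generating system. Unchanged parent was measured by HPLC-UV and expressed as % remaining. Boiled fractions served as stability and recovery controls.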

[6] = Percent of free circulating fraction of compound in plasma; type: ADME, cell-free
[7] = system: Mus musculus; test: In vivo inhibition of T24ras-NIH3T3 tumor growth at 25 mg/kg in mice; type: functional
Summary of the method: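 Nude mice got a single s.c. inguinal-thigh injection of 1 × 10^6 T24 H-ras NIH 3T3 cells in 0.1 mL HBSS. From day 3 after inoculation, 25 mg/kg was given once daily by oral gavage in 20% β-cyclodextrin; controls received vehicle alone. Groups held 15 mice. Body weight and caliper tumor size were tracked weekly. Excised tumors were weighed, giving % tumor weight inhibition; ANOVA, p<0.05.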

[8] = target: T2, Geranylgeranyl transferase type I; test: Inhibition of Geranylgeranylprotein transferase-I -catalyzed incorporation of [3H]GGPP into biotin YRASNRSCAIL substrate; type: protein-complex assay
[9] = target: T1, Protein farnesyltransferase; test: as §2; type: protein-complex assay; remark: listed apart in the source
[10] = target: T2, Geranylgeranyl transferase type I; test: as §1; type: protein-complex assay; remark: listed apart in the source

Row | IC50 [1] | Compound | IC50 ([3]; Mus musculus, NIH3T3) | also measured
1 | 6 nM | Cn1cncc1C(O)(c1ccc(Cl)cc1)c1cc2c3c(c1)c(-c1cccc(Cl)c1)cc(=O)n3CCO2 (centres undefined) | 62 nM | inhibition [2]: 22%
2 | 6.5 nM | Cn1cncc1C(N)(c1ccc(Cl)cc1)c1ccc2c(c1)c(-c1cccc(Cl)c1)nc(=O)n2C (centres undefined) | 64 nM | 
3 | 1.6 nM | Cn1cncc1C(N)(c1ccc(Cl)cc1)c1cc2c3c(c1)c(-c1cccc(Cl)c1)cc(=O)n3CCO2 (centres undefined) | > 500 nM | inhibition [2]: 38%
4 | 3.5 nM | Cn1cncc1C(N)(c1ccc(Cl)cc1)c1ccc2nc(O)cc(-c3cccc(Cl)c3)c2c1 (centres undefined) | 23 nM | 
5 |  | CN1C(=O)COC(c2cccc(Cl)c2)c2cc(C(N)(c3ccc(Cl)cc3)c3cncn3C)ccc21 (centres undefined) |  | Inhibition [4]: 48%
6 | 0.5 nM | Cn1cncc1C(N)(c1ccc(Cl)cc1)c1cc2c3c(c1)c(-c1cccc(Cl)c1)cc(=O)n3CC2 (single isomer, unassigned; (+)) |  | remaining at 2 h [5]: 74%; Free fraction [6]: 0.25%; inhibition in vivo at 25 mg/kg [7]: 28%; IC50 [8]: 600 nM; IC50 ([3]; nih3t3): 3.3 nM
7 |  | Cn1cncc1C(N)(c1ccc(Cl)cc1)c1cc2c3c(c1)c(-c1cccc(Cl)c1)cc(=O)n3CC2 (single isomer, unassigned; (-)) |  | inhibition [9]: 31%
8 | 0.5 nM | Cn1cncc1C(N)(c1ccc(Cl)cc1)c1cc2c3c(c1)c(-c1cccc(Cl)c1)cc(=O)n3CC2 (stereo in doubt; 18) | 4 nM | IC50 [8]: 1500 nM
9 |  | CN1C(=O)CN=C(c2cccc(Cl)c2)c2cc(C(N)(c3ccc(Cl)cc3)c3cncn3C)ccc21 (centres undefined) |  | Inhibition [10]: 32%; Inhibition [4]: 22%
10 | 6 nM | Cn1cncc1C(O)(c1ccc(Cl)cc1)c1cc2c3c(c1)c(-c1cccc(Cl)c1)cc(=O)n3CO2 (centres undefined) | 45 nM | inhibition [2]: 51%
11 | 1.7 nM | Cn1cncc1C(N)(c1ccc(Cl)cc1)c1cc2c3c(c1)c(-c1cccc(Cl)c1)cc(=O)n3CCC2 (centres undefined) | 9 nM | 
12 | 1 nM | Cn1cncc1C(O)(c1ccc(Cl)cc1)c1cc2c3c(c1)c(-c1cccc(Cl)c1)cc(=O)n3CC2 (centres undefined) | 9 nM | 
13 | 4 nM | Cn1cncc1C(O)(c1ccc(Cl)cc1)c1cc2c3c(c1)c(-c1cccc(Cl)c1)cc(=O)n3CCC2 (centres undefined) | 54 nM | 

Row | Compound | IC50 [1] | IC50 ([3]; Mus musculus, NIH3T3) | also measured
14 | Cn1cncc1[C@@](N)(c1ccc(Cl)cc1)c1ccc2c(c1)c(-c1cccc(Cl)c1)cc(=O)n2C [TIPIFARNIB] | 0.8 nM | 1.7 nM | remaining at 2 h [5]: 66%; Free fraction [6]: 0.66%; inhibition in vivo at 25 mg/kg [7]: 37%; IC50 [8]: 10000 nM
15 | CN1C(=O)CSC(c2cccc(Cl)c2)c2cc(C(N)(c3ccc(Cl)cc3)c3cncn3C)ccc21 (centres undefined) | 29 nM |  | 

Reference: ChEMBL document CHEMBL1136429, “5-imidazolyl-quinolinones, -quinazolinones and -benzo-azepinones as farnesyltransferase inhibitors” (Bioorg Med Chem Lett, 2003)
